Measurements: paper PMC2741613 (Journal of the American Chemical Society, 2009)

Key:
PTP1B = target: T1, PTP1B (Homo sapiens, UniProt P18031); assay: PTP activity assay with pNPP, PTP1B; type: biochemical
T1 sequence (P18031 1-435): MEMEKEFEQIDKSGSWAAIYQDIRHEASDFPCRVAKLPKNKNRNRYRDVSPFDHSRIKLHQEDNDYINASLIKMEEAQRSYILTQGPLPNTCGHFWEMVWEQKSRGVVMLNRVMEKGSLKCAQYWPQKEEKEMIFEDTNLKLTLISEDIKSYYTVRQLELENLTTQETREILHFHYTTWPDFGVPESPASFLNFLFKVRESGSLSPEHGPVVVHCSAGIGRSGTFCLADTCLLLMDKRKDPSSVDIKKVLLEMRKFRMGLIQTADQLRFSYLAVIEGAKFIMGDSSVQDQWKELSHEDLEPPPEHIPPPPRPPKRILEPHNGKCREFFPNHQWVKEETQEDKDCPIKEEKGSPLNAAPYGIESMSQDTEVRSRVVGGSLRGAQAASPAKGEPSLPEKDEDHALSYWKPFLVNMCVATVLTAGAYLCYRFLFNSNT
Method in brief: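 Reactions started by adding enzyme (2 nM final) to mixtures with varied pNPP and varied test compound. Rates fitted with an enzyme-kinetics model to give Ki and mode of inhibition.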

PTPα = PTPα (Homo sapiens, UniProt P18433); assay: PTP activity assay with pNPP, PTPα; type: biochemical
Chain of PTPα (P18433 20-802): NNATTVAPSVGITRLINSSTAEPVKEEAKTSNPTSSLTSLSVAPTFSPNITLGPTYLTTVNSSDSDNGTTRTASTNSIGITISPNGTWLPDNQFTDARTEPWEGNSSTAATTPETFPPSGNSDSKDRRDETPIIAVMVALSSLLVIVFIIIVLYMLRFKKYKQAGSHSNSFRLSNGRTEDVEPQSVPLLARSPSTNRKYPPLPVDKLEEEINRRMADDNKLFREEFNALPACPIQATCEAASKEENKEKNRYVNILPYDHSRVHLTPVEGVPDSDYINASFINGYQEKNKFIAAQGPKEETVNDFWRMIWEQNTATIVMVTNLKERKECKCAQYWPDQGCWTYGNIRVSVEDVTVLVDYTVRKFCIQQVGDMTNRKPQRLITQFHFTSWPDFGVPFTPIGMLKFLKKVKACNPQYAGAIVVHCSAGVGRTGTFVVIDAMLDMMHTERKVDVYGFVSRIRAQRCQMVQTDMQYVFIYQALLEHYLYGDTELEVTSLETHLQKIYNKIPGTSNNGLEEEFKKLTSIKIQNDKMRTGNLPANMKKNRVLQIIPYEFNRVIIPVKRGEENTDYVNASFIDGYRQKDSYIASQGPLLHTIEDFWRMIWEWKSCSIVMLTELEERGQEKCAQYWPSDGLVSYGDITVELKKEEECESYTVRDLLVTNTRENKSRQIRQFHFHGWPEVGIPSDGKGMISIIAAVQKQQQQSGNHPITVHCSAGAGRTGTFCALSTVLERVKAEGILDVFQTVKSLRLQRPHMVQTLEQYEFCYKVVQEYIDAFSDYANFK
Method in brief: (§1)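 Reactions started by adding enzyme to mixtures with various pNPP and test-compound concentrations. Rates were fitted with an enzyme-kinetics model for Ki.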

PTP-Meg2 = target: T2, PTP-Meg2 (Homo sapiens, UniProt P43378); assay: PTP activity assay with pNPP, PTP-Meg2; type: biochemical
T2 sequence (P43378 1-593): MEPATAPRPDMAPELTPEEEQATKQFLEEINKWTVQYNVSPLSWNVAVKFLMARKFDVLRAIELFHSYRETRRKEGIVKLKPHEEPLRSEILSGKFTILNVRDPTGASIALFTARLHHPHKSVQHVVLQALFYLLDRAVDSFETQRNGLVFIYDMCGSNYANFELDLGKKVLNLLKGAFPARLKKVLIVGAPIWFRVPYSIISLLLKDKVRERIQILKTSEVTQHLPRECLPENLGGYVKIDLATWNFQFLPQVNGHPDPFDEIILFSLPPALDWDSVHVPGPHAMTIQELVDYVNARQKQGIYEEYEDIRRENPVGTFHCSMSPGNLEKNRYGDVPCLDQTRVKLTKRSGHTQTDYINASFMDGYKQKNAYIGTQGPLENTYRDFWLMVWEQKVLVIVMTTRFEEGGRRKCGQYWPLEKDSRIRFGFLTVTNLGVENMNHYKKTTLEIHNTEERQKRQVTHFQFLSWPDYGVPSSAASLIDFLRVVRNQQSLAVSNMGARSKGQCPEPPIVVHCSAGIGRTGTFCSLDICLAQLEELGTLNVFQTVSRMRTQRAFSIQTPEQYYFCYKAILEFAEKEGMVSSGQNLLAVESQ
Method in brief: as §1

VHR = VHR (Homo sapiens, UniProt P51452); assay: PTP activity assay with pNPP, VHR; type: biochemical
Chain of VHR (P51452 whole entry, species assumed): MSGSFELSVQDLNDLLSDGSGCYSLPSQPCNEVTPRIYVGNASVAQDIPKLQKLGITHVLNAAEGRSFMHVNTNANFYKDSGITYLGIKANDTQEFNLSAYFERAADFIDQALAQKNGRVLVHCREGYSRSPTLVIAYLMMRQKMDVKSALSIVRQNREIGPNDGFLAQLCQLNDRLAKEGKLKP
Method in brief: as §1

TC-PTP = target: T3, TC-PTP (Homo sapiens, UniProt P17706); assay: TC-PTP-catalyzed pNPP hydrolysis inhibition; type: biochemical
T3 sequence (P17706 1-415): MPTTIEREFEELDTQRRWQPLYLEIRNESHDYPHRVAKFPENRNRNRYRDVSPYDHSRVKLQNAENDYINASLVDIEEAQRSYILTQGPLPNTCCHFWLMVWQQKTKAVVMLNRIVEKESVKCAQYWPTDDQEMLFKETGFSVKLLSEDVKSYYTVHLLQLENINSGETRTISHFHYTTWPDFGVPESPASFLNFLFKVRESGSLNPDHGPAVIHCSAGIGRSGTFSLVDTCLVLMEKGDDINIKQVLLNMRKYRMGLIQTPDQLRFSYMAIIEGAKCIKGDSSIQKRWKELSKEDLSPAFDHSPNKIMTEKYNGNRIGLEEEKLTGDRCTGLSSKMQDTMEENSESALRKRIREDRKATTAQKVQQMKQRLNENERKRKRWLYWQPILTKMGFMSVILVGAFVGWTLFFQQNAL
Method in brief: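 IC50: enzyme added last (10 nM or 0.4 nM final) to 2 mM pNPP (Km) plus varied test compound, 30 min at room temperature, NaOH quench, A405. Reversibility: enzyme preincubated with test compound 30 min before pNPP. Mode/Ki: 0.4 nM enzyme, varied pNPP and inhibitor, kinetic fit.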

[1] = tested on: pSrc527 in PTP1B−/− mouse embryo fibroblast cells; assay: Src phosphorylation at Tyr527 in cells; type: cell-based; conditions: treated for two hours, various concentrations
Method in brief: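 PTP1B−/− mouse embryo fibroblasts at 80% confluence were exposed to test compound for two hours, then lysed and cleared at 15,000 rpm for 10 min. 30 μg total protein run on SDS-PAGE and blotted to PVDF. Probed with anti-pSrc416, anti-pSrc527 and anti-Src antibodies, HRP-conjugated secondaries.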

LMWPTP = target: T4, LMWPTP (Homo sapiens, UniProt P24666); assay: PTP activity assay with pNPP, LMWPTP; type: biochemical
T4 sequence (P24666 1-158): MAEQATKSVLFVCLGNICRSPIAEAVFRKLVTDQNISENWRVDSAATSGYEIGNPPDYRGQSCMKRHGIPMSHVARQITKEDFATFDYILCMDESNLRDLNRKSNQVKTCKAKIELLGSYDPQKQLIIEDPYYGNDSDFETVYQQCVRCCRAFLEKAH
Method in brief: as §1

Cdc14A = target: T5, Cdc14A (Homo sapiens, UniProt Q9UNH5); assay: PTP activity assay with pNPP, Cdc14A; type: biochemical
T5 sequence (Q9UNH5 1-594): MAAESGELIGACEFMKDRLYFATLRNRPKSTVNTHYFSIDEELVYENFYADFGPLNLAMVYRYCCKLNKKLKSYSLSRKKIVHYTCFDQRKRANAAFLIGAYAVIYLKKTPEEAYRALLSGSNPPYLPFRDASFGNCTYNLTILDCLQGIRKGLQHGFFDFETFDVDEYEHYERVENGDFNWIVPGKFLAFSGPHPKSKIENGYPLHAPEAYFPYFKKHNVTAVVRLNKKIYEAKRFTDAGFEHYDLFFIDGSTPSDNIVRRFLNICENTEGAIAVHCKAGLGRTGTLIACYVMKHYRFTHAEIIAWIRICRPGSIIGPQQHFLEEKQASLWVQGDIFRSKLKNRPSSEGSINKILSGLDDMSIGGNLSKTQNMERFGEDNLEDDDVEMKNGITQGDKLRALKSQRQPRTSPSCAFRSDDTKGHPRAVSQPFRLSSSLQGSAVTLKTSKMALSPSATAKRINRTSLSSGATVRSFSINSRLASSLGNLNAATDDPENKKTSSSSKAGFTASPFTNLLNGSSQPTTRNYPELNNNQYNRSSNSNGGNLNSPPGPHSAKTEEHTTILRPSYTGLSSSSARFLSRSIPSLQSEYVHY
Method in brief: as §1

With `CCc1ccc(C(=O)NCCCC[C@H](NC(=O)[C@H](Cc2ccc(C(F)(F)P(=O)(O)O)cc2)NC(=O)[C@H](Cc2ccccc2)NC(=O)CO[C@H]2C[C@@H](C)CC[C@@H]2C(C)C)C(N)=O)cc1` [Compound 8] the Ki (PTP1B; PTP1B) was 0.034 ± 0.0028 µM, the “selectivity for TC-PTP over PTP1B” value (PTP1B; TC-PTP versus PTP1B) was 8 fold and the Ki (PTPα) was greater than 1 µM. The Ki (PTP-Meg2) was greater than 1 µM, the Ki (VHR) was greater than 1 µM and the “reversibility of TC-PTP inhibition” value (TC-PTP; IC50 without or with 30 min preincubation) was “reversible”. The “mode of TC-PTP inhibition” value (TC-PTP; Lineweaver-Burk analysis, pNPP) was “competitive”, the Ki (TC-PTP; TC-PTP, pNPP substrate) was 0.0043 ± 0.0002 µM and the “effect on pSrc527 phosphorylation” value [1] was “no significant change”. The Ki (LMWPTP) was greater than 1 µM and the Ki (Cdc14A) was greater than 1 µM.
